# Assay results taken from ChEMBL document CHEMBL4732210, “Discovery of new phenyl sulfonyl-pyrimidine carboxylate derivatives as the potential multi-target drugs with effective anti-Alzheimer's action: Design, synthesis, crystal structure and in-vitro biological evaluation” (Eur J Med Chem, 2021).
# B1: Acetylcholinesterase (Homo sapiens), P22303 (protein)
# chain: MRPPQCLLHTPSLASPLLLLLLWLLGGGVGAEGREDAELLVTVRGGRLRGIRLKTPGGPVSAFLGIPFAEPPMGPRRFLPPEPKQPWSGVVDATTFQSVCYQYVDTLYPGFEGTEMWNPNRELSEDCLYLNVWTPYPRPTSPTPVLVWIYGGGFYSGASSLDVYDGRFLVQAERTVLVSMNYRVGAFGFLALPGSREAPGNVGLLDQRLALQWVQENVAAFGGDPTSVTLFGESAGAASVGMHLLSPPSRGLFHRAVLQSGAPNGPWATVGMGEARRRATQLAHLVGCPPGGTGGNDTELVACLRTRPAQVLVNHEWHVLPQESVFRFSFVPVVDGDFLSDTPEALINAGDFHGLQVLVGVVKDEGSYFLVYGAPGFSKDNESLISRAEFLAGVRVGVPQVSDLAAEAVVLHYTDWLHPEDPARLREALSDVVGDHNVVCPVAQLAGRLAAQGARVYAYVFEHRASTLSWPLWMGVPHGYEIEFIFGIPLDPSRNYTAEEKIFAQRLMRYWANFARTGDPNEPRDPKAPQWPPYTAGAQQYVSLDLRPLEVRRGLRAQACAFWNRFLPKLLSATDTLDEAERQWKAEFHRWSSYMVHWKNQFDHYSKQDRCSDL
# How the values were obtained:
# Format in all cases: cell-based
# Conditions in all cases: Erythrocyte
# [1] = compound: CCOC(=O)c1c(C)nc(N2CCN(S(=O)(=O)c3ccc(NC(C)=O)c(Cl)c3)CC2)nc1-c1ccc(OC)c(OC)c1; assay: Non-competitive inhibition of AChE in human erythrocytes assessed as Vmax at 25 nM measured at 2 mins interval for 10 mins by Lineweaver-Burk plot analysis
# Method in brief: (§1)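 Human AChE kinetics in the Ellman DTNB assay. Inhibitor at 25, 50 and 100 nM, each with six ATCI concentrations, against an inhibitor-free series. Activity read every 2 min over 10 min. Km and Vmax from Michaelis–Menten non-linear regression; mechanism from Lineweaver–Burk plots; Ki from Dixon plot over four inhibitor concentrations and from slope/intercept replots. Triplicate.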
# [2] = compound: CCOC(=O)c1c(C)nc(N2CCN(S(=O)(=O)c3ccc(NC(C)=O)c(Cl)c3)CC2)nc1-c1ccc(OC)c(OC)c1; assay: Non-competitive inhibition of AChE in human erythrocytes assessed as Vmax at 50 nM measured at 2 mins interval for 10 mins by Lineweaver-Burk plot analysis; method in brief: as §1
# [3] = compound: CCOC(=O)c1c(C)nc(N2CCN(S(=O)(=O)c3ccc(NC(C)=O)c(Cl)c3)CC2)nc1-c1ccc(OC)c(OC)c1; assay: Non-competitive inhibition of AChE in human erythrocytes assessed as Vmax at 100 nM measured at 2 mins interval for 10 mins by Lineweaver-Burk plot analysis; method in brief: as §1
# [4] = compound: CCOC(=O)c1c(C)nc(N2CCN(S(=O)(=O)c3ccc(NC(C)=O)c(Cl)c3)CC2)nc1-c1ccc(OC)c(OC)c1; assay: Non-competitive inhibition of AChE in human erythrocytes assessed as Km at 25 nM measured at 2 mins interval for 10 mins by Lineweaver-Burk plot analysis; method in brief: as §1
# [5] = compound: CCOC(=O)c1c(C)nc(N2CCN(S(=O)(=O)c3ccc(NC(C)=O)c(Cl)c3)CC2)nc1-c1ccc(OC)c(OC)c1; assay: Non-competitive inhibition of AChE in human erythrocytes assessed as Km at 50 nM measured at 2 mins interval for 10 mins by Lineweaver-Burk plot analysis; method in brief: as §1
# [6] = compound: CCOC(=O)c1c(C)nc(N2CCN(S(=O)(=O)c3ccc(NC(C)=O)c(Cl)c3)CC2)nc1-c1ccc(OC)c(OC)c1; assay: Non-competitive inhibition of AChE in human erythrocytes assessed as Km at 100 nM measured at 2 mins interval for 10 mins by Lineweaver-Burk plot analysis; method in brief: as §1
protein,measurement,setting,value
B1,Vmax,[1],7.2 U/min
same,Vmax,[2],6.52 U/min
same,Vmax,[3],5.54 U/min
same,Km,[4],0.0772 µM
same,Km,[5],0.0852 µM
same,Km,[6],0.0965 µM
